Calls of active or inactive are those of the source. No cut-off for these calls is given here.
Tests used:
HCT-116 [1] = assay: Cell cycle arrest in human HCT116 cells assessed as accumulation at G1 phase at 1 uM after 24 hrs by propidium iodide staining-based flow cytometric analysis (reference value: 48.8%); type: functional
Method in brief: (§1)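 Sub-confluent cells treated at several concentrations for 24 h, then pulsed with 10 μM BrdU for 30 min at 37 °C before harvest. Cells were PBS-washed, fixed in 70% ethanol, denatured in 2 M HCl and neutralized. Stained with fluorescein anti-BrdU and propidium iodide; DNA content read by flow cytometry with 488 nm excitation.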

HCT-116 [2] = assay: Cell cycle arrest in human HCT116 cells assessed as accumulation at subG1 phase at 1 uM after 24 hrs by propidium iodide staining-based flow cytometric analysis (reference value: 1.4%); type: functional; method in brief: as §1
HCT-116 [3] = assay: Cell cycle arrest in human HCT116 cells assessed as accumulation at S phase at 0.2 uM after 24 hrs by propidium iodide staining-based flow cytometric analysis (reference value: 31.6%); type: functional; method in brief: as §1
HCT-116 [4] = assay: Cell cycle arrest in human HCT116 cells assessed as accumulation at subG1 phase at 0.2 uM after 24 hrs by propidium iodide staining-based flow cytometric analysis (reference value: 1.4%); type: functional; method in brief: as §1
G-361 = assay: Ratio of roscovitine IC50 to compound IC50 for human G361 cells; type: functional
Method in brief: (§2)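 Cytotoxicity IC50s underlying the ratio: cells treated in triplicate with three-fold compound dilutions for 72 h, then Calcein AM added and live-cell fluorescence read at 485/538 nm (ex/em).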

CCRF-CEM [5] = assay: Ratio of roscovitine IC50 to compound IC50 for human CEM cells; type: functional; method in brief: as §2
MCF7 [6] = assay: Ratio of roscovitine IC50 to compound IC50 for human MCF7 cells; type: functional; method in brief: as §2
HOS = assay: Cytotoxicity against human HOS cells assessed as reduction in number of viable cells after 72 hrs by fluorescence assay; type: functional, cell-based
Method in brief: (§3)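 Three-fold compound dilutions tested in triplicate on cultured cells for 72 h. Viable cells detected by adding Calcein AM and reading fluorescence at 485/538 nm (ex/em).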

CCRF-CEM [7] = assay: Cytotoxicity against human CEM cells assessed as reduction in number of viable cells after 72 hrs by fluorescence assay; type: functional, cell-based; method in brief: as §3
MCF7 [8] = assay: Cytotoxicity against human MCF7 cells assessed as reduction in number of viable cells after 72 hrs by fluorescence assay; type: functional, cell-based; details: MCF7, 72 h; method in brief: as §3
[9] = molecular target: Cyclin-dependent kinase 2/cyclin E1 (Homo sapiens, UniProt P24941); assay: Inhibition of CDK2/Cyclin E (unknown origin) expressed in Sf9 cells using histone H1 as substrate
K562 [10] = assay: Induction of apoptosis in human K562 cells assessed as caspase-3/7 activation by fluorescence assay; type: functional, cell-based
Method in brief: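 After 24 h treatment, cells were lysed on ice for 20 min in pH 7.4 HEPES/KCl/EDTA/EGTA/0.2% CHAPS buffer with protease inhibitors and cleared at 10,000 × g for 30 min at 4 °C. Protein was equalized, then incubated for 1 h with 100 μM Ac-DEVD-AMC in PIPES buffer pH 7.3 containing DTT. Fluorescence was read at 355/460 nm; 100 μM Ac-DEVD-CHO served as the negative control.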

K562 [11] = assay: Induction of apoptosis in human K562 cells assessed as decrease in MCL1 level after 24 hrs by immunoblotting analysis; type: functional, cell-based
Method in brief: (§4)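 Cells were treated for 24 h, harvested directly into Laemmli sample buffer, and run on SDS-PAGE. Proteins were blotted to nitrocellulose, blocked, probed overnight with primary antibodies, then with peroxidase-linked secondaries. Bands were detected by ECL with a CCD camera. PCNA and tubulin served as loading references.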

K562 [12] = assay: Induction of apoptosis in human K562 cells assessed as caspase-3 activation up to 5 uM after 24 hrs by immunoblotting analysis; type: functional, cell-based; method in brief: as §4
K562 [13] = assay: Induction of apoptosis in human K562 cells assessed as change in BCL2 level up to 5 uM after 24 hrs by immunoblotting analysis; type: functional, cell-based; method in brief: as §4
[14] = molecular target: T1, CDK9/cyclin T1 (Homo sapiens) (UniProt O60563+P50750); assay: Inhibition of CDK9/CyclinT1 in human ARN8 cells assessed as increase in p53-dependent transcriptional activity after 24 hrs by beta-galactosidase reporter gene assay; type: cell-based
Method in brief: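 Arn-8 human melanoma cells stably carrying p53-responsive pRGCΔfoslacZ reporter; 24 h compound exposure, then permeabilized with 0.3% Triton X-100 for 15 min. 4-Methylumbelliferon-β-D-galactopyranoside added (80 μM final); fluorescence read at 355/460 nm (ex/em) after 1 h as β-galactosidase activity.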

[15] = molecular target: T1, CDK9/cyclin T1 (Homo sapiens); assay: Inhibition of CDK9/CyclinT1 in human HCT116 cells assessed as increase in p21 expression at 1 to 5 uM after 24 hrs by immunoblotting analysis; type: cell-based; details: HCT-116
Method in brief: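 Immunoblot: cells lysed by harvesting in Laemmli sample buffer, proteins run on SDS-PAGE, electroblotted to nitrocellulose, blocked, primary antibodies overnight, peroxidase-conjugated secondaries, ECL detection by CCD camera. Antibodies included anti-phospho RNA polymerase II (S2), anti-RNA polymerase II (ARNA-3), anti-p53 (DO-1), anti-p21waf1 (118), anti-PCNA.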

[16] = molecular target: Cyclin-dependent kinase 7/ cyclin H (Homo sapiens) (UniProt P51946+P50613); assay: Inhibition of CDK7/CyclinH/MAT1-mediated phosphorylation of RNA polymerase 2 at Ser2 in human HCT116 cells up to 25 uM after 24 hrs by immunoblotting analysis; type: cell-based; details: HCT-116
Method in brief: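 Treated cells were lysed in Laemmli buffer and separated by SDS-PAGE, then transferred to nitrocellulose. Blots were probed overnight with phospho-RNA polymerase II (S2) and total RNA polymerase II (clone ARNA-3) antibodies, followed by peroxidase secondaries. Signal was developed by ECL on a CCD camera.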

K562 [17] = assay: Cell cycle arrest in human K562 cells assessed as accumulation at G2/M phase at 5 uM after 24 hrs by propidium iodide staining-based flow cytometric analysis (reference value: 13.8%); type: functional; method in brief: as §1
K562 [18] = assay: Cell cycle arrest in human K562 cells assessed as accumulation at S phase at 5 uM after 24 hrs by propidium iodide staining-based flow cytometric analysis (reference value: 38.8%); type: functional; method in brief: as §1
K562 [19] = assay: Cell cycle arrest in human K562 cells assessed as accumulation at G1 phase at 5 uM after 24 hrs by propidium iodide staining-based flow cytometric analysis (reference value: 47.3%); type: functional; method in brief: as §1
K562 [20] = assay: Cell cycle arrest in human K562 cells assessed as accumulation at G2/M phase at 0.2 uM after 24 hrs by propidium iodide staining-based flow cytometric analysis (reference value: 13.8%); type: functional; method in brief: as §1
K562 [21] = assay: Cell cycle arrest in human K562 cells assessed as accumulation at S phase at 0.2 uM after 24 hrs by propidium iodide staining-based flow cytometric analysis (reference value: 38.8%); type: functional; method in brief: as §1
K562 [22] = assay: Cell cycle arrest in human K562 cells assessed as accumulation at G1 phase at 0.2 uM after 24 hrs by propidium iodide staining-based flow cytometric analysis (reference value: 47.3%); type: functional; method in brief: as §1
HCT-116 [23] = assay: Cell cycle arrest in human HCT116 cells assessed as accumulation at G2/M phase at 5 uM after 24 hrs by propidium iodide staining-based flow cytometric analysis (reference value: 19.6%); type: functional; method in brief: as §1
HCT-116 [24] = assay: Cell cycle arrest in human HCT116 cells assessed as accumulation at G1 phase at 5 uM after 24 hrs by propidium iodide staining-based flow cytometric analysis (reference value: 48.8%); type: functional; method in brief: as §1

Which results are given for `CC[C@@H](Nc1nc(NCc2cc(Cl)ccc2O)c2ncn(C(C)C)c2n1)C(C)O` (mixture of isomers)?
Activity (HCT-116 [1]): 39.4%; Activity (HCT-116 [2]): 3.3%; Activity (HCT-116 [3]): 31.1%; Activity (HCT-116 [4]): 1.5%; Ratio IC50 (G-361): >9; Ratio IC50 (CCRF-CEM [5]): >9; Ratio IC50 (MCF7 [6]): >9; IC50 (HOS): 2700 nM; IC50 (CCRF-CEM [7]): 1600 nM; IC50 (MCF7 [8]): 2600 nM; IC50 [9]: 13.1 nM; Activity (K562 [10]): Dose-dependent effect; Activity (K562 [11]): Dose-dependent effect; Activity (K562 [12]): inactive; Activity (K562 [13]): inactive; inhibition [14]: Dose-dependent effect; inhibition [15]: Active; inhibition [16]: Active; Activity (K562 [17]): 31.5%; Activity (K562 [18]): 27.8%; Activity (K562 [19]): 40.7%; Activity (K562 [20]): 25.8%; Activity (K562 [21]): 38.5%; Activity (K562 [22]): 34.7%; Activity (HCT-116 [23]): 37.9%; Activity (HCT-116 [24]): 29.5%
